ChEMBL document CHEMBL4689842, “EUbOPEN Chemogenomics Library wave 1” (2021)

Test system: HEK-293T
Experiment: Multiplex assay against HEK293T;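 for Population Tubulin-Different-Phenotype (%): share of the cells with healthy nuclei that show this phenotype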
Type: toxicity, cell-based
Details: human
Summary of the method: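 Phenotypes for tubulin, mitochondrial mass and membrane permeability are expressed as per cents of healthy-nucleus cells. Cells were stained live at seeding with Hoechst33342, BioTracker Green Microtubule Cytoskeleton Dye, MitoTracker Red and Annexin V Alexa Fluor 680, then imaged after compound addition on a CQ1 microscope at 37°C and 5% CO2. Machine-learning gating in CellPathfinder separated Hoechst high-intensity objects from normal cells, divided normal cells by nuclear state (healthy, pyknosed, fragmented) and divided pyknosed cells into mitotic or apoptotic.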

[1] = 12 h, 1 µM, compound concentration 1 uM, replicate 1
[2] = 12 h, 1 µM, compound concentration 1 uM, replicate 2
[3] = 12 h, 10 µM, compound concentration 10 uM, replicate 1
[4] = 12 h, 10 µM, compound concentration 10 uM, replicate 2
[5] = 24 h, 1 µM, compound concentration 1 uM, replicate 1
[6] = 24 h, 1 µM, compound concentration 1 uM, replicate 2
[7] = 24 h, 10 µM, compound concentration 10 uM, replicate 1
[8] = 24 h, 10 µM, compound concentration 10 uM, replicate 2
[9] = 48 h, 1 µM, compound concentration 1 uM, replicate 1
[10] = 48 h, 1 µM, compound concentration 1 uM, replicate 2
[11] = 48 h, 10 µM, compound concentration 10 uM, replicate 1
[12] = 48 h, 10 µM, compound concentration 10 uM, replicate 2

## COc1ccc(-c2ccc3ncc4c(c3c2)n(-c2ccc(N3CCNCC3)c(C(F)(F)F)c2)c(=O)n4C)cn1.O=C(O)/C=C\C(=O)O [BGT-226]
[1]
  Population Apoptotic (%): 70%
  Population Fragmented Nuclei (%): 22%
  Population Healthy Nuclei (%): 2%
  Population Hoechst High Intensity Objects (%): 25%
  Population Mitochondria Different-Phenotype (%): 87%
  Population Mitotic Cells (%): 29%
  Population Normal (%): 74%
  Population Pyknosed Nuclei (%): 74%
  Population Tubulin-Different-Phenotype (%): 87%
  Total Cell Count: 358
[2]
  Population Apoptotic (%): 78%
  Population Fragmented Nuclei (%): 8%
  Population Healthy Nuclei (%): 6%
  Population Hoechst High Intensity Objects (%): 10%
  Population Membrane Permeable-Phenotype (%): 0%
  Population Mitochondria Different-Phenotype (%): 100%
  Population Mitotic Cells (%): 21%
  Population Normal (%): 89%
  Population Pyknosed Nuclei (%): 84%
  Population Tubulin-Different-Phenotype (%): 90%
  Total Cell Count: 162
[3]
  Population Apoptotic (%): 72%
  Population Fragmented Nuclei (%): 28%
  Population Healthy Nuclei (%): 0%
  Population Hoechst High Intensity Objects (%): 28%
  Population Membrane Permeable-Phenotype (%): 50%
  Population Mitochondria Different-Phenotype (%): 50%
  Population Mitotic Cells (%): 27%
  Population Normal (%): 71%
  Population Pyknosed Nuclei (%): 70%
  Population Tubulin-Different-Phenotype (%): 100%
  Total Cell Count: 306
[4]
  Population Apoptotic (%): 96%
  Population Fragmented Nuclei (%): 51%
  Population Healthy Nuclei (%): 7%
  Population Hoechst High Intensity Objects (%): 45%
  Population Membrane Permeable-Phenotype (%): 11%
  Population Mitochondria Different-Phenotype (%): 16%
  Population Mitotic Cells (%): 3%
  Population Normal (%): 54%
  Population Pyknosed Nuclei (%): 41%
  Population Tubulin-Different-Phenotype (%): 66%
  Total Cell Count: 454
[5]
  Population Apoptotic (%): 70%
  Population Fragmented Nuclei (%): 27%
  Population Healthy Nuclei (%): 2%
  Population Hoechst High Intensity Objects (%): 20%
  Population Membrane Permeable-Phenotype (%): 12%
  Population Mitochondria Different-Phenotype (%): 75%
  Population Mitotic Cells (%): 29%
  Population Normal (%): 79%
  Population Pyknosed Nuclei (%): 69%
  Population Tubulin-Different-Phenotype (%): 75%
  Total Cell Count: 358
[6]
  Population Apoptotic (%): 84%
  Population Fragmented Nuclei (%): 9%
  Population Healthy Nuclei (%): 9%
  Population Hoechst High Intensity Objects (%): 8%
  Population Membrane Permeable-Phenotype (%): 7%
  Population Mitochondria Different-Phenotype (%): 92%
  Population Mitotic Cells (%): 15%
  Population Normal (%): 91%
  Population Pyknosed Nuclei (%): 81%
  Population Tubulin-Different-Phenotype (%): 92%
  Total Cell Count: 169
[7]
  Population Apoptotic (%): 77%
  Population Fragmented Nuclei (%): 38%
  Population Healthy Nuclei (%): 0%
  Population Hoechst High Intensity Objects (%): 35%
  Population Membrane Permeable-Phenotype (%): 0%
  Population Mitochondria Different-Phenotype (%): 0%
  Population Mitotic Cells (%): 22%
  Population Normal (%): 64%
  Population Pyknosed Nuclei (%): 61%
  Population Tubulin-Different-Phenotype (%): 0%
  Total Cell Count: 317
[8]
  Population Apoptotic (%): 98%
  Population Fragmented Nuclei (%): 48%
  Population Healthy Nuclei (%): 15%
  Population Hoechst High Intensity Objects (%): 46%
  Population Membrane Permeable-Phenotype (%): 25%
  Population Mitochondria Different-Phenotype (%): 28%
  Population Mitotic Cells (%): 1%
  Population Normal (%): 53%
  Population Pyknosed Nuclei (%): 35%
  Population Tubulin-Different-Phenotype (%): 77%
  Total Cell Count: 422
[9]
  Population Apoptotic (%): 74%
  Population Fragmented Nuclei (%): 38%
  Population Healthy Nuclei (%): 1%
  Population Hoechst High Intensity Objects (%): 21%
  Population Membrane Permeable-Phenotype (%): 0%
  Population Mitochondria Different-Phenotype (%): 100%
  Population Mitotic Cells (%): 25%
  Population Normal (%): 78%
  Population Pyknosed Nuclei (%): 60%
  Population Tubulin-Different-Phenotype (%): 100%
  Total Cell Count: 380
[10]
  Population Apoptotic (%): 84%
  Population Fragmented Nuclei (%): 10%
  Population Healthy Nuclei (%): 18%
  Population Hoechst High Intensity Objects (%): 11%
  Population Membrane Permeable-Phenotype (%): 3%
  Population Mitochondria Different-Phenotype (%): 88%
  Population Mitotic Cells (%): 15%
  Population Normal (%): 88%
  Population Pyknosed Nuclei (%): 71%
  Population Tubulin-Different-Phenotype (%): 85%
  Total Cell Count: 166
[11]
  Population Apoptotic (%): 85%
  Population Fragmented Nuclei (%): 45%
  Population Healthy Nuclei (%): 0%
  Population Hoechst High Intensity Objects (%): 42%
  Population Membrane Permeable-Phenotype (%): 0%
  Population Mitochondria Different-Phenotype (%): 0%
  Population Mitotic Cells (%): 14%
  Population Normal (%): 57%
  Population Pyknosed Nuclei (%): 54%
  Population Tubulin-Different-Phenotype (%): 0%
  Total Cell Count: 360
[12]
  Population Apoptotic (%): 98%
  Population Fragmented Nuclei (%): 53%
  Population Healthy Nuclei (%): 22%
  Population Hoechst High Intensity Objects (%): 44%
  Population Membrane Permeable-Phenotype (%): 14%
  Population Mitochondria Different-Phenotype (%): 48%
  Population Mitotic Cells (%): 1%
  Population Normal (%): 55%
  Population Pyknosed Nuclei (%): 24%
  Population Tubulin-Different-Phenotype (%): 75%
  Total Cell Count: 397
